pEC50, pIC50: −log10 of the molar value. Converted amounts (≈) assume the structure as drawn.
Columns and labels:
[1] = Intrinsic clearance in dog hepatocytes; type: ADME, cell-based, Canis lupus familiaris, Hepatocyte
[2] = biological target: T1, C-X-C chemokine receptor type 2 (Homo sapiens, UniProt P25025); test: Antagonist activity at TEV protease cleavage site linked GAL4-VP16-fused recombinant human CXCR2 expressed in cells assessed as inhibition of […] human CXCL1-stimulated beta-arrestin recruitment by CCF4-AM-fluorescence based FRET assay; type: cell-based; conditions: read-out: IC50
T1 sequence (P25025 whole entry): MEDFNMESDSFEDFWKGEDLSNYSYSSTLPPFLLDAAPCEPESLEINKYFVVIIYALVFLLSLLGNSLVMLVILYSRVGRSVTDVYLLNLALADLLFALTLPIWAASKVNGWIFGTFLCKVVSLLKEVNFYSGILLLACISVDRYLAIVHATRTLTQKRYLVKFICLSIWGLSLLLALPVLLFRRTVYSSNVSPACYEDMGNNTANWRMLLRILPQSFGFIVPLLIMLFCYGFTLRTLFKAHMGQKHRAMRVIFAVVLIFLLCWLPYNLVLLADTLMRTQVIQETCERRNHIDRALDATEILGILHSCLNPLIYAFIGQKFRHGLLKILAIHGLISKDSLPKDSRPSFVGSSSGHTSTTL
In short: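 Stable cell line expressing recombinant human CXCR2 linked to a TEV site and Gal4-VP16. Cells were starved 24 h at 37 °C, 5% CO2, then resuspended at ~200,000 cells/mL. They were given compound in DMSO (concentration-response), stimulated with 80 nM hCXCL1 and incubated overnight at 37 °C. CCF4-AM substrate was then added for 2 h at RT in the dark.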

[3] = Solubility of compound in fasted state simulated intestinal fluid measured after 4 hrs; type: physicochemical
In short: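 Solubility in FaSSIF, read after 4 h incubation.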

[4] = Efflux ratio of passive permeability in MDCK2-MDR1 cells transduced with BacMam2-BCRP at 3 uM after 90 mins by Transwell assay; type: ADME, cell-based, Canis lupus familiaris, MDCK-MDR1; conditions: dog
In short: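 MDCKII-MDR1 cells transduced with BacMam2-BCRP in Transwells. Compound at 3 μM was measured in duplicate, A→B and B→A, after 90 min, with and without 5 μM GF120918. ER = B→A/A→B permeability without inhibitor. System qualified with amprenavir and dantrolene ERs.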

[5] = Passive permeability in MDCK2-MDR1 cells transduced with BacMam2-BCRP at 3 uM after 90 mins by Transwell assay; type: ADME, cell-based, Canis lupus familiaris, MDCK-MDR1; conditions: dog; read-out: permeability
In short: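 MDCKII-MDR1 cells transduced with BacMam2-BCRP and grown in Transwells. Compound at 3 μM, in duplicate, was incubated 90 min A→B (and B→A) with and without GF120918 (5 μM, dual P-gp/BCRP inhibitor). Passive permeability (Pexact, nm/s) was calculated by an equation from earlier work. The permeability ratio is A→B permeability with GF120918 over A→B permeability without it.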

[6] = Fraction unbound in Han-Wistar SOA rat model brain at 2 mg/kg administered via oral gavage by UPLC/MS/MS analysis; type: ADME, organism-based
[7] = Fraction unbound in Han-Wistar SOA rat model blood at 2 mg/kg administered via oral gavage by UPLC/MS/MS analysis; type: ADME, organism-based
[8] = Clearance in Wistar rat blood at 0.98 mg/kg, iv measured up to 4 hrs post dose; type: ADME, organism-based
[9] = Tmax in Wistar rat at 2.41 mg/kg, po measured up to 4 hrs post dose; type: ADME, organism-based; conditions: in vivo
Rattus norvegicus = test: Dose normalized AUC (0 to infinity) in Wistar rat at 2.41 mg/kg, po measured up to 4 hrs post dose; type: ADME, organism-based; conditions: in vivo
[10] = Clearance in dog blood at 0.85 mg/kg, iv measured up to 4 hrs post dose; type: ADME, organism-based, Canis lupus familiaris
[11] = Elimination half life in dog at 0.85 mg/kg, iv measured up to 4 hrs post dose; type: ADME, organism-based, Canis lupus familiaris; conditions: in vivo, read-out: beta t1/2 (converted)
[12] = Cmax in dog at 1.29 mg/kg, po measured up to 4 hrs post dose; type: ADME, organism-based, Canis lupus familiaris; design: dose 1.29 mg/kg, route oral; conditions: in vivo
Canis familiaris = test: Dose normalized AUC (0 to infinity) in dog at 1.29 mg/kg, po measured up to 4 hrs post dose; type: ADME, organism-based, Canis lupus familiaris; conditions: in vivo
[13] = biological target: C-C chemokine receptor type 2 (Homo sapiens, UniProt P41597); test: Agonist activity at CCR2 (unknown origin)
In short: (§1)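 β-arrestin assays run in both agonist and antagonist modes across a panel of 18 CXC and CC chemokine receptors.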

[14] = biological target: C-C chemokine receptor type 3 (Homo sapiens, UniProt P51677); test: Agonist activity at CCR3 (unknown origin); in short: as §1
[15] = biological target: C-C chemokine receptor type 6 (Homo sapiens, UniProt P51684); test: Agonist activity at CCR6 (unknown origin); in short: as §1
[16] = biological target: C-C chemokine receptor type 7 (Homo sapiens, UniProt P32248); test: Agonist activity at CCR7 (unknown origin); in short: as §1
[17] = biological target: T2, C-C chemokine receptor type 9 (Homo sapiens, UniProt P51686); test: Agonist activity at CCR9 (unknown origin); in short: as §1
Chemerin-like receptor 1 = Chemerin-like receptor 1 (Homo sapiens, UniProt Q99788); test: Agonist activity at CMKLR1 (unknown origin); in short: as §1
[18] = biological target: C-X-C chemokine receptor type 1 (Homo sapiens, UniProt P25024); test: Agonist activity at CXCR1 (unknown origin)
In short: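 Part of an 18-receptor CXC/CC chemokine receptor panel, each receptor run in β-arrestin recruitment assays in both agonist and antagonist modes.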

[19] = biological target: C-X-C chemokine receptor type 4 (Homo sapiens, UniProt P61073); test: Agonist activity at CXCR4 (unknown origin); in short: as §1
[20] = biological target: C-X-C chemokine receptor type 5 (Homo sapiens, UniProt P32302); test: Agonist activity at CXCR5 (unknown origin); in short: as §1
[21] = biological target: C-C chemokine receptor type 4 (Homo sapiens, UniProt P51679); test: Antagonist activity at CCR4 (unknown origin); in short: as §1
[22] = biological target: C-C chemokine receptor type 5 (Homo sapiens, UniProt P51681); test: Antagonist activity at CCR5 (unknown origin); in short: as §1
[23] = biological target: C-C chemokine receptor type 8 (Homo sapiens, UniProt P51685); test: Antagonist activity at CCR8 (unknown origin); in short: as §1
[24] = biological target: T2, C-C chemokine receptor type 9; test: Antagonist activity at CCR9 (unknown origin); in short: as §1
[25] = biological target: C-X-C chemokine receptor type 3 (Homo sapiens, UniProt P49682); test: Antagonist activity at CXCR3 (unknown origin); in short: as §1
[26] = biological target: C-X-C chemokine receptor type 6 (Homo sapiens, UniProt O00574); test: Antagonist activity at CXCR6 (unknown origin); in short: as §1
[27] = Intrinsic clearance in human hepatocytes; type: ADME, cell-based, Hepatocyte
[28] = biological target: C-X-C chemokine receptor type 2 (Mus musculus, UniProt P35343); test: Antagonist activity at CXCR2 in C57 mouse whole blood assessed as inhibition of GROalpha-stimulated CD11b upregulation preincubated for 2 hr followed by GROalpha stimulation measured after 10 mins by FITC-staining based FACS analysis
Chain of C-X-C chemokine receptor type 2 (Mus musculus, UniProt P35343) (P35343 whole entry): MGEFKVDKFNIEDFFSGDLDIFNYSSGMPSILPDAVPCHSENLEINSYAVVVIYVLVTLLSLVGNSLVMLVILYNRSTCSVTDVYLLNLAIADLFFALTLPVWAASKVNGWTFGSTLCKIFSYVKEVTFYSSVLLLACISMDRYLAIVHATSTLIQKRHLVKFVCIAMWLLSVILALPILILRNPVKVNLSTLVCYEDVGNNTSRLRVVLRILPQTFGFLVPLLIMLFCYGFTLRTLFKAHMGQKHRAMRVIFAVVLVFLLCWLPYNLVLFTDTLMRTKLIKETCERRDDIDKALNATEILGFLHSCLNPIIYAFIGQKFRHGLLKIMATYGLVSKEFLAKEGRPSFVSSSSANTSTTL

T2 sequence (P51686 whole entry): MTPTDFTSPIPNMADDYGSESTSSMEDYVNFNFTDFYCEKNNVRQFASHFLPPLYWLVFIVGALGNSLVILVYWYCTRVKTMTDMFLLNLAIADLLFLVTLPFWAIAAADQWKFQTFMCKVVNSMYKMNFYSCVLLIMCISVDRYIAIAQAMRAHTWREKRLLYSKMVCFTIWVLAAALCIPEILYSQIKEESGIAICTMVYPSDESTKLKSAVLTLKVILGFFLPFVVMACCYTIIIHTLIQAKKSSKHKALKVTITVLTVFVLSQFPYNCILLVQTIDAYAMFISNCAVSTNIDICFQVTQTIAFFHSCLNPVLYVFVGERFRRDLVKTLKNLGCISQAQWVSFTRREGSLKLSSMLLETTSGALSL
Chain of C-C chemokine receptor type 2 (P41597 whole entry): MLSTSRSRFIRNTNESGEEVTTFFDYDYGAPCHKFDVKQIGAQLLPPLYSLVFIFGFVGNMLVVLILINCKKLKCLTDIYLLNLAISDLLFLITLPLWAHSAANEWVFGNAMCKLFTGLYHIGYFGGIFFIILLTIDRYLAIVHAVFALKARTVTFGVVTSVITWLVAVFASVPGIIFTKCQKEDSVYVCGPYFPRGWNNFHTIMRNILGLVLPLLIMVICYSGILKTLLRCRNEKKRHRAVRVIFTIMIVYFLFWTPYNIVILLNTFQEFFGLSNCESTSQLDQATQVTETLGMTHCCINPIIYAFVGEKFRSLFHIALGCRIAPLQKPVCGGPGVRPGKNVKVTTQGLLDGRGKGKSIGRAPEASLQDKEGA
Chain of C-C chemokine receptor type 3 (P51677 whole entry): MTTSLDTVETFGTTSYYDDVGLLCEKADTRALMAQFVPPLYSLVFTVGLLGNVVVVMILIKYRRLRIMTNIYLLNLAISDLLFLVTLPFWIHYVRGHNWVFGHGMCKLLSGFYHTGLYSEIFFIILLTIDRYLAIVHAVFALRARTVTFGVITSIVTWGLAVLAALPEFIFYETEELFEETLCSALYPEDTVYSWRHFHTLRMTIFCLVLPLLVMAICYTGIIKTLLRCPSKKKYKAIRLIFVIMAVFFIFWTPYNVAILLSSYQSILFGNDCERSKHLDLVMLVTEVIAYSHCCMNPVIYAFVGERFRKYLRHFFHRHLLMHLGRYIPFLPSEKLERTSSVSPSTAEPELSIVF
Chain of C-X-C chemokine receptor type 5 (P32302 whole entry): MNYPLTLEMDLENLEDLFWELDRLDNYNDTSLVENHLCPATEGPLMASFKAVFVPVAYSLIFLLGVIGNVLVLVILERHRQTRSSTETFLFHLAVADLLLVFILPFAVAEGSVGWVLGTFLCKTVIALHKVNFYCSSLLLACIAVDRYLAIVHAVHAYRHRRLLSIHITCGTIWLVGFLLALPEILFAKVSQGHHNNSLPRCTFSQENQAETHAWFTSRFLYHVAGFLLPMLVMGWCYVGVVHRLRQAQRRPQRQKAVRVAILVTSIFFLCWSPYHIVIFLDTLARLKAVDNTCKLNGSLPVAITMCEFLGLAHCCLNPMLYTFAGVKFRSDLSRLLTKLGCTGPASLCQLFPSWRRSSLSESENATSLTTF
Chain of C-C chemokine receptor type 6 (P51684 whole entry): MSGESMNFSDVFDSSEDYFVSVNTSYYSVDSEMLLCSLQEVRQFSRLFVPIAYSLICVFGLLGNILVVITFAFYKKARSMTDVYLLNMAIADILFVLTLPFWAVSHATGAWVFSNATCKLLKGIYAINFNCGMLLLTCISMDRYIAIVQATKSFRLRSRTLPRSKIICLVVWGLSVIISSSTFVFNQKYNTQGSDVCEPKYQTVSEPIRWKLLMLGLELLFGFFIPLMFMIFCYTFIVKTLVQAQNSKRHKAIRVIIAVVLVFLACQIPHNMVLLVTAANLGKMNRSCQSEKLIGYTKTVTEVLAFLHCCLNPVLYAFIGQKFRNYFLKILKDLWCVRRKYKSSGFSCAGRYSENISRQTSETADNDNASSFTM
Chain of C-C chemokine receptor type 4 (P51679 whole entry): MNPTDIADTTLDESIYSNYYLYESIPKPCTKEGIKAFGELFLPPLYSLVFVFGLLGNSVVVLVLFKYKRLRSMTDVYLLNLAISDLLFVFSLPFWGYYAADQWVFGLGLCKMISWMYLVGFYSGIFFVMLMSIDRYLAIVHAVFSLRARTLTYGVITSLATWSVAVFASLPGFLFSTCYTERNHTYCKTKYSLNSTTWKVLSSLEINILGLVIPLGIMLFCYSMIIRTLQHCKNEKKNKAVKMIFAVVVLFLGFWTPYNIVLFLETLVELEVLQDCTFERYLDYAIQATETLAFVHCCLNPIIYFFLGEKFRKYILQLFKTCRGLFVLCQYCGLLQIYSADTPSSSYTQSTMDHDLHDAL
Chain of C-X-C chemokine receptor type 1 (P25024 whole entry): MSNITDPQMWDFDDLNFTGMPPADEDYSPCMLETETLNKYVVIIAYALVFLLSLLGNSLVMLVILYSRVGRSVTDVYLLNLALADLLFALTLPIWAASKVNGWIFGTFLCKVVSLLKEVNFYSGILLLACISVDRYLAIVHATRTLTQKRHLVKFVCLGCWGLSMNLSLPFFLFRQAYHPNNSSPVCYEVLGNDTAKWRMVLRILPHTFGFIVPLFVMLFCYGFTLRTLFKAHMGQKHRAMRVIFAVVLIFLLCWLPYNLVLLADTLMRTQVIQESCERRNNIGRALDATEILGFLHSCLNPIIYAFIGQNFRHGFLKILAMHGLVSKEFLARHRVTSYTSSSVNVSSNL
Chain of Chemerin-like receptor 1 (Q99788 whole entry): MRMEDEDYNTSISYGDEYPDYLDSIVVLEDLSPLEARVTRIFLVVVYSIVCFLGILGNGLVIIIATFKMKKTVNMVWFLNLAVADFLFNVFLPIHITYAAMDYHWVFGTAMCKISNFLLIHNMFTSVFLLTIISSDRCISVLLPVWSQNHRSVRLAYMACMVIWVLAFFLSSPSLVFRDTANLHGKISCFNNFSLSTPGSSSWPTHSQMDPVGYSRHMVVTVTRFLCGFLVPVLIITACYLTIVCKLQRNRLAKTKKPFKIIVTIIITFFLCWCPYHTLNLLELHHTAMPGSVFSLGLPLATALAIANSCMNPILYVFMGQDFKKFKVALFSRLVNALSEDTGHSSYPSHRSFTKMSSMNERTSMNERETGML
Chain of C-X-C chemokine receptor type 6 (O00574 whole entry): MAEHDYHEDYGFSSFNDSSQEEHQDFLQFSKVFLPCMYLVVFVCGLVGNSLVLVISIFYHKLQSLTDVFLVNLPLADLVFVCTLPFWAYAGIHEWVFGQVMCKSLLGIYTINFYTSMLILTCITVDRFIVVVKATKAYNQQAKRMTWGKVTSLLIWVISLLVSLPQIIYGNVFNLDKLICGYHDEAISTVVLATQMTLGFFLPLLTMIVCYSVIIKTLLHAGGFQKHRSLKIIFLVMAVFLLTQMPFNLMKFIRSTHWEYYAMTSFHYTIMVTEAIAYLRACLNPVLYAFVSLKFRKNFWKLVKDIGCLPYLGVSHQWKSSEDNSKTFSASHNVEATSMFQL
Chain of C-C chemokine receptor type 7 (P32248 whole entry): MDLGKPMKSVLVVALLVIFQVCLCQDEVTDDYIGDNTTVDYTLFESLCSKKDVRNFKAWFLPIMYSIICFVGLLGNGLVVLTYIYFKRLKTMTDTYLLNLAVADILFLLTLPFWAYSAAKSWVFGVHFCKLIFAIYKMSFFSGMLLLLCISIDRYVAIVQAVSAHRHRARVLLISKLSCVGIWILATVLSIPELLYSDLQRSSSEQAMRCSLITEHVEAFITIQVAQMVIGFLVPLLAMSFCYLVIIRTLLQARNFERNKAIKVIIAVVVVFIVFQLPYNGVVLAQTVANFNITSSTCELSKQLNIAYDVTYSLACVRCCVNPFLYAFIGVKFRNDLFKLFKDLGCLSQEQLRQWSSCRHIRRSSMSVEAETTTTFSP
Chain of C-C chemokine receptor type 5 (P51681 whole entry): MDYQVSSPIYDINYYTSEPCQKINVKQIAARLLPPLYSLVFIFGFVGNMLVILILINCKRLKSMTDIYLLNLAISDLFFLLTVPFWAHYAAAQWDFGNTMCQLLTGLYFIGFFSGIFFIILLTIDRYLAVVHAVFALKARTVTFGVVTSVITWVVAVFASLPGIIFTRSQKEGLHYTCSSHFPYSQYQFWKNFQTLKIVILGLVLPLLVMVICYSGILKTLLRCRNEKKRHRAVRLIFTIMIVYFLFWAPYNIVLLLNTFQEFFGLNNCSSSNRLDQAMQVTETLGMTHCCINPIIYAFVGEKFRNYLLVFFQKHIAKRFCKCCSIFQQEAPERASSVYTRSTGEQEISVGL
Chain of C-X-C chemokine receptor type 3 (P49682 whole entry): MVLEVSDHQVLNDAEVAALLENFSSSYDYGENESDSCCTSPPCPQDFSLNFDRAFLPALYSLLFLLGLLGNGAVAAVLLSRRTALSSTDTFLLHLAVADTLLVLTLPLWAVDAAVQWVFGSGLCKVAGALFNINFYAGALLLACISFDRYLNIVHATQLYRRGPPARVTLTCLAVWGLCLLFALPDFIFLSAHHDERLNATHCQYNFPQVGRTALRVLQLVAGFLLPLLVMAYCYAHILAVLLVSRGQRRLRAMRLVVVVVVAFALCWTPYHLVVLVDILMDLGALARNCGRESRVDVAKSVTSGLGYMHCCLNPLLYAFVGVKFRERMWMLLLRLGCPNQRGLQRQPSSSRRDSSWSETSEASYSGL

CLH [1]: 1.8 mL/min/g | pIC50 [2]: 8.28 | solubility at 4 h [3]: 21 µg/mL (≈ 50.6 µM) | efflux ratio at 1.5 h, 3 µM [4]: 2 | Papp at 1.5 h, 3 µM [5]: 25.4 ×10⁻⁶ cm/s | fraction unbound [6]: 0.123 | fraction unbound [7]: 0.027 | clearance [8]: 9.1 mL/min/kg | Tmax [9]: 1 h | AUC/dose (Rattus norvegicus): 860 ng·h/mL/mg/kg | clearance [10]: 5.6 mL/min/kg | half-life [11]: 3.6 h | Cmax [12]: 728 ng/mL | AUC/dose (Canis familiaris): 2298 ng·h/mL/mg/kg | pEC50 [13]: < 5.00 | pEC50 [14]: < 5.00 | pEC50 [15]: < 5.00 | pEC50 [16]: < 5.00 | pEC50 [17]: < 5.00 | pEC50 (Chemerin-like receptor 1): < 5.00 | pEC50 [18]: < 5.00 | pEC50 [19]: < 5.00 | pEC50 [20]: < 5.00 | pIC50 [21]: < 5.00 | pIC50 [22]: < 5.00 | pIC50 [23]: < 5.00 | pIC50 [24]: < 5.00 | pIC50 [25]: < 5.00 | pIC50 [26]: < 5.00 | CLH [27]: 0.79 mL/min/g | pIC50 [28]: 8.23
Structure (SMILES): CC1=CCC[C@H]1NC(=O)Nc1ccc(Cl)c(S(=O)(=O)[C@@]2(C)CCOC2)c1O
